Results gathered from unrelated publications.
Protocols differ between the studies behind these lines.
Read-out: cell growth or viability

Compound	cell line	technique	time	notes	quantity	value
CN1CCc2cc(Nc3ncc(C4CC4)c(NCCCNC(=O)C4CCC4)n3)ccc2C1	K562	MTT	72 h		GI50	> 1000 nM
CC(C)C[C@@H]1NC(=O)[C@@H](N(C)C(=O)[C@@H](NC(=O)[C@@H]2C[C@@H](F)CN2C(=O)C2(C(F)(F)F)CC(F)(F)C2)C2CC2)CCCCNC(=O)C(C)(C)NC(=O)[C@H](Cc2cc(Cl)nn2-c2ccccc2)N(C)C1=O	NCI-H446	MTT	5 days		GI50	4400 nM
C=CC(=O)NC1CCN(c2ncc3ncnc(Nc4ccc(Oc5ccc6c(c5)ncn6C)c(C)c4)c3n2)CC1	NCI-H1373				EC50	137000 nM
COc1ccc(C#N)cc1-c1c[nH]c2ncc(-c3cncc(C(=O)N(C)C)c3)cc12	K562	MTT	72 h		GI50	330 nM
CCCN1C(=O)[C@H](CC(C)C)NC(=O)[C@@H](N(C)C(=O)[C@H](CC2CCC2)NC(=O)[C@@H]2C[C@@H](F)CN2C(=O)[C@@](C)(O)C(F)(F)F)CCCCNC(=O)C2(CC2)NC(=O)[C@@H]1Cc1cc(Cl)ccc1Cl	NCI-H446	MTT	5 days		GI50	28 nM
CCNCCCn1c2c(c3cc(OC)c(OC)cc3c1=O)C(=O)c1cc3c(nc1-2)OCO3	K562	MTS	72 h		IC50	158 nM
O=C(O)c1cccnc1Nc1cccc(C(F)(F)F)c1	HCT-15	SRB	48 h		GI50	> 30000 nM
COc1cc2c3c(n(CCCn4ccnc4)c(=O)c2cc1OC)-c1nc2c(cc1C3=O)OCO2	K562	MTS	72 h		IC50	580 nM
C=C(F)C(=O)N1CCN(c2nc(OC[C@@H]3CCCN3C)nc3c2CCN(c2cccc4cccc(Cl)c24)C3)C[C@@H]1CC#N	HCT-15	ATP luminescence		3D culture	IC50	> 1000 nM
C=CC(=O)c1cccnc1Nc1cc(C(F)(F)F)ccc1OC	HCT-15	SRB	48 h		GI50	6960 nM
O=C(Nc1ccc(OC(F)(F)Cl)cc1)c1cnc(N2CC[C@@H](O)C2)c(-c2cc[nH]n2)c1	K562	MTT	72 h		GI50	0.72 nM
C=CC(=O)N1CCN(c2nc(=O)n(-c3c(C)ccnc3C(C)C)c3nc(-c4c(O)cccc4F)c(F)cc23)[C@@H](C)C1	NCI-H1373	ATP luminescence			IC50	48.4 nM
O=C(NO)c1ccc(CNc2nc3cccc(-c4ccc5c(c4)OCO5)n3n2)cc1	SN12C	SRB			GI50	720 nM
Cc1sc2c(c1C)C(c1ccc(Cl)cc1)=N[C@@H](CC(=O)NCCCCCCCCNC(=O)COc1cccc3c1C(=O)N(C1CCC(=O)NC1=O)C3=O)c1nnc(C)n1-2 (stereo partly drawn)	K562	ATP luminescence			IC50	343 nM
COc1ccc(N)cc1-c1c[nH]c2ncc(-c3cncc(C(=O)N(C)C)c3)cc12	K562	MTT	72 h		GI50	175 nM
O=C(O)c1ccccc1Nc1cccc(C(F)(F)F)c1	HCT-15	SRB	48 h		GI50	> 30000 nM
Cc1cc(C)c(CNC(=O)c2cc(Cl)c3c(c2C)O[C@@](C)([C@H]2CC[C@H](N(C)C)CC2)O3)c(=O)[nH]1	HT-1376	ATP luminescence	18 days		GI50	18 nM
COc1ccc(OCc2ccc([N+](=O)[O-])cc2)cc1-c1c[nH]c2ncc(-c3cncc(C(=O)N(C)C)c3)cc12	K562	MTT	72 h		GI50	697 nM
